Results on two compounds are retold here after ChEMBL document CHEMBL1145502, “Roxithromycin favorably modifies the initial phase of resistance against infection with macrolide-resistant Streptococcus pneumoniae in a murine pneumonia model” (Antimicrob Agents Chemother, 2007).

In brackets after ≈: the same amount, converted by molar mass. Activity calls are given as the source filed them. The calls are words filed in the database; no cut-off is given here. Bounds are passed on as bounds.

In assay [1] the test system is Streptococcus pneumoniae. The assay can be described thus: Inhibition of pneumococcal surface protein A production in Streptococcus pneumoniae NMU112 lysates at 5 ug/mL after 12 hrs by Western blot relative to control. Format: functional, organism-based. Summed up:
(§1)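 Strain NMU112 (5 × 10⁷ CFU/ml in THY) cultured 12 h at 37°C with drug. Sonicated whole-cell lysates run on SDS-PAGE and Western blotted; bands measured by densitometry as % of drug-free culture. Two cultures per dose, three experiments (n = 5–6).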

The test system of assay [2] is Streptococcus pneumoniae. The assay can be described thus: Reduction of pneumolysin production in Streptococcus pneumoniae NMU112 lysates at 5 ug/mL after 12 hrs by Western blot relative to control. Type of assay: functional, organism-based. The method, boiled down: (§2)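 NMU112 at 5 × 10⁷ CFU/ml in THY cultured with macrolide at 37°C for 12 h, then whole-cell sonicated lysates run on SDS-PAGE and immunoblotted for pneumolysin. Band densitometry as mean % of drug-free culture; two cultures per dose per experiment, three experiments.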
(In general: Immunoblotting shows a protein as a band on a membrane.)

The subject of assay [3] is Streptococcus pneumoniae. The assay can be described thus: Antimicrobial activity against Streptococcus pneumoniae NMU112 infected in po dosed CBA/J mouse assessed as delaying in development of bacteremia […]. Type of assay: functional, organism-based.
Assay [4] relates to Streptococcus pneumoniae. The assay can be described thus: Antimicrobial activity against Streptococcus pneumoniae NMU605. Format: functional. The method, boiled down:
(§3)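 Broth microdilution MIC (NCCLS method) in Mueller-Hinton broth with 3% lysed horse blood; clinical isolates NMU605 (serotype 3) and NMUP45 (serotype 4).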

The test system of assay [5] is Streptococcus pneumoniae. The assay can be described thus: Antimicrobial activity against drug-resistant Streptococcus pneumoniae NMU112 infected CBA/J mouse assessed as median survival time at 5 mg/kg, po relative to control. Format: functional. The method, boiled down: (§4)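 Male CBA/J mice, 3-4 weeks old, 28-30 g. Macrolide given by oral gavage in saline for 3 days; RXM, ERY and CLR twice daily at 12-h intervals, AZM once daily. Saline controls. 24 h after the last dose, mice were infected intratracheally with 5 × 10⁴ CFU NMU112 (erm(B)/mef(A)). Kaplan-Meier survival and median survival time, log rank test; 10 mice per group per experiment.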

Assay [6] deals with Streptococcus pneumoniae. The assay can be described thus: Antimicrobial activity against Streptococcus pneumoniae NMU112. Format: functional. Summed up:
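Broth microdilution MIC per NCCLS in Mueller-Hinton broth with 3% lysed horse blood.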

Assay [7] relates to Streptococcus pneumoniae. The assay can be described thus: Antimicrobial activity against drug-resistant Streptococcus pneumoniae NMU112 infected CBA/J mouse assessed as median survival time at 10 mg/kg, po relative to control. Type of assay: functional. The method, boiled down:
as §4

Assay [8] concerns Streptococcus pneumoniae. The assay can be described thus: Antimicrobial activity against drug-resistant Streptococcus pneumoniae NMU112 infected CBA/J mouse assessed as median survival time at 20 mg/kg, po relative to control. Format: functional. The method, boiled down:
as §4

In assay [9] the test system is Streptococcus pneumoniae. The assay can be described thus: Inhibition of pneumococcal surface protein A production in Streptococcus pneumoniae NMU112 lysates at 10 ug/mL after 12 hrs by Western blot relative to control. Format: functional, organism-based. Summed up:
as §1

The subject of assay [10] is Streptococcus pneumoniae. The assay can be described thus: Reduction of pneumolysin production in Streptococcus pneumoniae NMU112 lysates at 10 ug/mL after 12 hrs by Western blot relative to control. Type of assay: functional, organism-based. The method, boiled down: as §2
Assay [11] has as its system Streptococcus pneumoniae. The assay can be described thus: Antimicrobial activity against Streptococcus pneumoniae NMUP45. Format: functional. The method, boiled down:
as §3

The MIC is the least concentration at which growth counts as inhibited. Low readings indicate a more susceptible organism, high ones a less susceptible organism. Consider `CC[C@H]1OC(=O)[C@H](C)[C@@H](O[C@H]2C[C@@](C)(OC)[C@@H](O)[C@H](C)O2)[C@H](C)[C@@H](O[C@@H]2O[C@H](C)C[C@H](N(C)C)[C@H]2O)[C@](C)(O)C[C@@H](C)CN(C)[C@H](C)[C@@H](O)[C@]1(C)O` [AZITHROMYCIN], for which the result in assay [1], in assay [2] and in [3] was Active. Further, the figures for the minimum inhibitory concentration (MIC) in [4] and in assay [6] were 0.125 µg/mL (≈ 0.167 µM) and at least 256 µg/mL, respectively. For the same compound, the values for the MST in assay [5] and in [7] were 5.84 days and 7.33 days, respectively.

Turning to `CC[C@H]1OC(=O)[C@H](C)[C@@H](O[C@H]2C[C@@](C)(OC)[C@@H](O)[C@H](C)O2)[C@H](C)[C@@H](O[C@@H]2O[C@H](C)C[C@H](N(C)C)[C@H]2O)[C@](C)(O)C[C@@H](C)C(=O)[C@H](C)[C@@H](O)[C@]1(C)O` [ERYTHROMYCIN], the MST in [8] stood at 6.78 days; in assay [7], 5.27 days. Also, the result in assay [2], in assay [3], in assay [9] and in [10] was Active. The minimum inhibitory concentration (MIC) in assay [4] was 0.03 µg/mL (≈ 0.0409 µM); in assay [11], 2 µg/mL (≈ 2.73 µM); in [6] it was at least 256 µg/mL.
